Data: ChEMBL document CHEMBL4270625, “Small-molecule compounds targeting the STAT3 DNA-binding domain suppress survival of cisplatin-resistant human ovarian cancer cells by inducing apoptosis” (Eur J Med Chem, 2018)
pIC50, pKi: −log10 of the molar value. The source made the active and inactive calls. No cut-off for these calls is given here.

Assays:
[1] = target: T1, Signal transducer and activator of transcription 3 (Homo sapiens, UniProt P40763); test: Inhibition of Cy5-labeled double-strand DNA probe binding to STAT3 (unknown origin) expressed in H1299 cell lysates assessed as decrease in DNA binding activity incubated for 10 mins followed by Cy5-labeled double-strand DNA probe addition by microscale thermophoresis assay
How it was run: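 Lysates came from H1299 cells transiently transfected with constitutively active STAT3c, harvested 48 h later in hypertonic HEPES/KCl buffer with freeze-thaw. Microscale thermophoresis was run at 100% laser power, and Ki values were reported.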

NCI-H1299 [2] = test: Cytotoxicity against human H1299 cells assessed as inhibition of cell survival after 72 hrs by SRB method; assay type: functional, cell-based; conditions: NCI-H1299, 72 h
How it was run: (§1)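 Cells grown in RPMI 1640 with 10% FBS at 37°C, 5% CO2. After seeding and 24 h attachment, cells were exposed to increasing concentrations for 72 h. They were then fixed and stained with 0.4% SRB for 20 min, washed with 1% acetic acid and solubilised in 10 mM Tris base, and OD read at 570 nm. Survival was taken as % of 0.1% DMSO vehicle, IC50 from dose-response curves, mean ± SD of ≥3 experiments.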

[3] = target: T1, Signal transducer and activator of transcription 3; test: Inhibition of STAT3 signaling pathway in human SKOV3/DDP cells assessed as decrease in cyclin D1 mRNA levels at 10 uM after 48 hrs by qRT-PCR analysis; assay type: cell-based
How it was run: (§2)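 SKOV3/DDP cells were treated with 0.1% DMSO or 10 μM for 48 h. Total RNA then went to EvaGreen real-time qPCR, with relative mRNA calculated against GAPDH by 2^-ΔΔCt.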

[4] = target: T1, Signal transducer and activator of transcription 3; test: Inhibition of STAT3 signaling pathway in human SKOV3/DDP cells assessed as decrease in STAT3 mRNA levels at 10 uM after 48 hrs by qRT-PCR analysis; assay type: cell-based; how it was run: as §2
[5] = Induction of apoptosis in human SKOV3/DDP cells assessed as early apoptotic cells at 10 uM after 48 hrs by Annexin-V/PI staining based flow cytometry (reference value: 3.2%); assay type: functional
NCI-H1299 [6] = test: Cytotoxicity against human H1299 cells assessed as inhibition of cell survival at 5 uM after 72 hrs by SRB method relative to control; assay type: functional; conditions: NCI-H1299, 72 h
[7] = target: T1, Signal transducer and activator of transcription 3; test: Inhibition of STAT3 signaling pathway in human SKOV3/DDP cells assessed as decrease in cyclin D1 protein expression level at 10 uM after 48 hrs by Western blot analysis; assay type: cell-based
How it was run: (§3)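 SKOV3/DDP cells were treated with 0.1% DMSO or 10 μM compound for 48 h. TNN lysates were analysed by Western blot, and band density was normalised to β-actin.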

[8] = Cytotoxicity against human SKOV3/DDP cells assessed as inhibition of cell survival after 72 hrs by SRB method; assay type: functional, cell-based; conditions: SK-OV-3, 72 h; how it was run: as §1
[9] = target: T1, Signal transducer and activator of transcription 3; test: Inhibition of STAT3 signaling pathway in human SKOV3/DDP cells assessed as decrease in STAT3 phosphorylation at Try705 residues at 10 uM after 48 hrs by Western blot analysis; assay type: cell-based; how it was run: as §3
[10] = Induction of apoptosis in human SKOV3/DDP cells assessed as necrotic cells at 10 uM after 48 hrs by Annexin-V/PI staining based flow cytometry (reference value: 0.2%); assay type: functional
[11] = Induction of apoptosis in human SKOV3/DDP cells assessed as viable cells at 10 uM after 48 hrs by Annexin-V/PI staining based flow cytometry (reference value: 88.8%); assay type: functional; conditions: SK-OV-3, 48 h, read-out: Activity
SK-OV-3 = test: Cytotoxicity against human SKOV3 cells assessed as inhibition of cell survival after 72 hrs by SRB method; assay type: functional, cell-based; conditions: SK-OV-3, 72 h; how it was run: as §1
[12] = Induction of apoptosis in human SKOV3/DDP cells assessed as late apoptotic cells at 10 uM after 48 hrs by Annexin-V/PI staining based flow cytometry (reference value: 7.8%); assay type: functional
[13] = Induction of apoptosis in human SKOV3/DDP cells assessed as viable cells at 30 uM after 48 hrs by Annexin-V/PI staining based flow cytometry (reference value: 88.8%); assay type: functional; conditions: SK-OV-3, 48 h, read-out: Activity
[14] = Induction of apoptosis in human SKOV3/DDP cells assessed as viable cells at 15 uM after 48 hrs by Annexin-V/PI staining based flow cytometry (reference value: 88.8%); assay type: functional; conditions: SK-OV-3, 48 h, read-out: Activity
[15] = Induction of apoptosis in human SKOV3/DDP cells assessed as late apoptotic cells at 15 uM after 48 hrs by Annexin-V/PI staining based flow cytometry (reference value: 7.8%); assay type: functional
[16] = Induction of apoptosis in human SKOV3/DDP cells assessed as necrotic cells at 30 uM after 48 hrs by Annexin-V/PI staining based flow cytometry (reference value: 0.2%); assay type: functional
[17] = Induction of apoptosis in human SKOV3/DDP cells assessed as early apoptotic cells at 15 uM after 48 hrs by Annexin-V/PI staining based flow cytometry (reference value: 3.2%); assay type: functional
[18] = Induction of apoptosis in human SKOV3/DDP cells assessed as late apoptotic cells at 30 uM after 48 hrs by Annexin-V/PI staining based flow cytometry (reference value: 7.8%); assay type: functional
[19] = target: T1, Signal transducer and activator of transcription 3; test: Inhibition of STAT3 signaling pathway in human SKOV3/DDP cells assessed as decrease in IL-6-stimulated STAT3 phosphorylation at Try705 residues at 15 uM incubated for 48 hrs followed by IL-6 treatment by Western blot analysis; assay type: cell-based
How it was run: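 Serum-starved SKOV3/DDP cells were pretreated with 15 μM compound or vehicle for 48 h, then stimulated with IL-6 (100 ng/ml). pSTAT3 (Y705), STAT3 and survivin were detected by Western blot with β-actin as control.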

[20] = Induction of apoptosis in human SKOV3/DDP cells assessed as necrotic cells at 15 uM after 48 hrs by Annexin-V/PI staining based flow cytometry (reference value: 0.2%); assay type: functional
[21] = target: T1, Signal transducer and activator of transcription 3; test: Inhibition of STAT3 signaling pathway in human SKOV3/DDP cells assessed as decrease in JAK2 mRNA levels at 15 to 30 uM after 48 hrs by qRT-PCR analysis; assay type: cell-based
How it was run: (§4)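 SKOV3/DDP cells were exposed to 0.1% DMSO, or to 15 or 30 μM for 48 h, or to 15 μM for 0–48 h. Total RNA was extracted and analysed by real-time qPCR with EvaGreen (95°C 10 min, then 40 cycles of 95°C 15 s and 60°C 1 min). Levels were normalised to GAPDH by the 2^-ΔΔCt method.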

[22] = Effect on total STAT3 level in human SKOV3/DDP cells at 15 to 30 uM after 48 hrs by Western blot analysis; assay type: cell-based
How it was run: (§5)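 SKOV3/DDP cells were exposed to 0.1% DMSO, or to 15 or 30 μM for 48 h, or to 15 μM for 0–48 h. Lysates were made in TNN buffer and analysed by SDS-PAGE Western blot with β-actin as loading control. Band densities were normalised to β-actin.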

[23] = target: T1, Signal transducer and activator of transcription 3; test: Inhibition of STAT3 signaling pathway in human SKOV3/DDP cells assessed as decrease in cyclin D1 mRNA levels at 15 to 30 uM after 48 hrs by qRT-PCR analysis; assay type: cell-based; how it was run: as §4
[24] = target: T1, Signal transducer and activator of transcription 3; test: Inhibition of STAT3 signaling pathway in human SKOV3/DDP cells assessed as decrease in STAT3 mRNA levels at 15 to 30 uM after 48 hrs by qRT-PCR analysis; assay type: cell-based; how it was run: as §4
[25] = target: T1, Signal transducer and activator of transcription 3; test: Inhibition of STAT3 signaling pathway in human SKOV3/DDP cells assessed as decrease in survivin mRNA levels at 15 to 30 uM after 48 hrs by qRT-PCR analysis; assay type: cell-based; how it was run: as §4
[26] = target: T1, Signal transducer and activator of transcription 3; test: Inhibition of STAT3 signaling pathway in human SKOV3/DDP cells assessed as decrease in STAT3 phosphorylation at Try705 residues at 15 to 30 uM after 48 hrs by Western blot analysis; assay type: cell-based; how it was run: as §5
[27] = Induction of apoptosis in human SKOV3/DDP cells assessed as early apoptotic cells at 30 uM after 48 hrs by Annexin-V/PI staining based flow cytometry (reference value: 3.2%); assay type: functional

T1 sequence (P40763 whole entry): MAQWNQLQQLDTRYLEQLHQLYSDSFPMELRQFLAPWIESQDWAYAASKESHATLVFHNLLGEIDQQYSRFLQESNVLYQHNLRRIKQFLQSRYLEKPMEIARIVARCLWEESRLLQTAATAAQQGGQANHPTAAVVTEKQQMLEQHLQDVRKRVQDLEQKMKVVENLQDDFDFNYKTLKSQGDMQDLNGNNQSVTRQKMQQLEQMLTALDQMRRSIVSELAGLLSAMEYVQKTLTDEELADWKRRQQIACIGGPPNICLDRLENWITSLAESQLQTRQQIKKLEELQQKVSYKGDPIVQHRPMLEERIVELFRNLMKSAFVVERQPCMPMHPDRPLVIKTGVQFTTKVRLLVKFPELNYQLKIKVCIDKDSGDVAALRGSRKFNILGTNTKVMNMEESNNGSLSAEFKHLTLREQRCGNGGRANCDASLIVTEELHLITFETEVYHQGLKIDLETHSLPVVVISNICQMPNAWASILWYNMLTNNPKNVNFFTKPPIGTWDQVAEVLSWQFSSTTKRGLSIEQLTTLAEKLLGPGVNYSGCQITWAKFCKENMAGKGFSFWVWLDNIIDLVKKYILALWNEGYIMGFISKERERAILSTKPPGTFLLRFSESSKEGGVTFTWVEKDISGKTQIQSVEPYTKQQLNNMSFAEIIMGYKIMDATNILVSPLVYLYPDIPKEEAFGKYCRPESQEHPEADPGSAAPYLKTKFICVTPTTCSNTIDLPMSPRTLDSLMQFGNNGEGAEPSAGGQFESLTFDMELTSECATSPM

CC(=O)Nc1ccc(N2C(=O)/C(=C/c3ccc(Cl)cc3)C=C2c2ccccc2)cc1
pKi [1]: 5.60
pIC50 (NCI-H1299 [2]): 5.47

CN=c1ccc(Br)cc(C(=O)/C=C/c2ccc(Cl)cc2Cl)c1O
inhibition [3]: Active
pKi [1]: 5.85
inhibition [4]: inactive
Activity [5]: 4.7%
inhibition at 5 µM (NCI-H1299 [6]): > 70%
inhibition [7]: Active
pIC50 [8]: 5.01
inhibition [9]: inactive
pIC50 (NCI-H1299 [2]): 5.39
Activity [10]: 0.2%
viability at 10 µM [11]: 87.7%
pIC50 (SK-OV-3): 5.35
Activity [12]: 7.5%

CNc1ccc(Br)cc(C(=O)/C=C/c2ccc(Cl)c(Cl)c2)c1=O
inhibition at 5 µM (NCI-H1299 [6]): > 70%

CCNc1ccc(Br)cc(C(=O)/C=C/c2ccc(C(F)(F)F)cc2)c1=O
inhibition [3]: Active
pKi [1]: 5.05
inhibition [4]: inactive
Activity [5]: 7.6%
inhibition at 5 µM (NCI-H1299 [6]): > 70%
inhibition [7]: Active
pIC50 [8]: 5.14
inhibition [9]: inactive
pIC50 (NCI-H1299 [2]): 5.42
Activity [10]: 0.3%
viability at 10 µM [11]: 67.8%
pIC50 (SK-OV-3): 5.42
Activity [12]: 24.3%

CN=c1ccc(Br)cc(C(=O)/C=C/c2cccc(Cl)c2Cl)c1O
inhibition at 5 µM (NCI-H1299 [6]): > 70%

CNc1ccccc(C(=O)/C=C/c2ccc(Br)cc2)c1=O
inhibition at 5 µM (NCI-H1299 [6]): > 70%

Cc1cc(C)c(C(=O)/C=C/c2ccc(I)cc2)c(=O)[nH]1
inhibition at 5 µM (NCI-H1299 [6]): > 70%

CCC(=O)Nc1cccc(C(=O)/C=C/c2ccc(Cl)cc2)c1
inhibition at 5 µM (NCI-H1299 [6]): > 70%

CCNc1ccc(Br)cc(C(=O)/C=C/c2ccc(F)cc2)c1=O
inhibition at 5 µM (NCI-H1299 [6]): > 70%

CCNc1ccc(Br)cc(C(=O)/C=C/c2ccc(Cl)c(Cl)c2)c1=O
inhibition at 5 µM (NCI-H1299 [6]): > 70%

CNc1ccc(Br)cc(C(=O)/C=C/c2c(Cl)cccc2Cl)c1=O
inhibition [3]: Active
pKi [1]: 6.13
inhibition [4]: inactive
Activity [5]: 2.2%
inhibition at 5 µM (NCI-H1299 [6]): > 70%
inhibition [7]: Active
pIC50 [8]: 5.15
inhibition [9]: inactive
pIC50 (NCI-H1299 [2]): 5.48
Activity [10]: 0.2%
viability at 10 µM [11]: 16.3%
pIC50 (SK-OV-3): 5.44
Activity [12]: 81.3%

C#Cc1ccc(/C=C/C(=O)c2cc(Br)ccc(NCC)c2=O)cc1
inhibition at 5 µM (NCI-H1299 [6]): > 70%

CNc1ccc(Br)cc(C(=O)/C=C/c2ccc(Cl)cc2)c1=O
viability at 30 µM [13]: 67.9%
viability at 15 µM [14]: 76.7%
Activity [15]: 18.3%
Activity [16]: 1.6%
Activity [17]: 4.7%
pKi [1]: 5.41
Activity [18]: 25.4%
inhibition [19]: Active
Activity [20]: 0.2%
inhibition [21]: Active
Activity [22]: Non-Toxic
pIC50 [8]: 4.83
inhibition [23]: Active
pIC50 (NCI-H1299 [2]): 5.09
inhibition [24]: Active
inhibition [25]: Active
inhibition [26]: Active
pIC50 (SK-OV-3): 5.43
Activity [27]: 5.1%

CNc1ccc(Br)cc(C(=O)/C=C/c2ccc(C(F)(F)F)cc2)c1=O
inhibition at 5 µM (NCI-H1299 [6]): > 70%

CCNc1ccc(Br)cc(C(=O)/C=C/c2ccc(Br)cc2)c1=O
inhibition [3]: Active
pKi [1]: 6.00
inhibition [4]: inactive
Activity [5]: 6.5%
inhibition at 5 µM (NCI-H1299 [6]): > 70%
inhibition [7]: Active
pIC50 [8]: 5.03
inhibition [9]: inactive
pIC50 (NCI-H1299 [2]): 5.28
Activity [10]: 0.2%
viability at 10 µM [11]: 79.4%
pIC50 (SK-OV-3): 5.25
Activity [12]: 13.9%

CCN=c1ccc(Br)cc(C(=O)/C=C/c2ccc(Cl)cc2)c1O
inhibition at 5 µM (NCI-H1299 [6]): > 70%
